Test results taken from the M2OR odorant receptor database.

Experiments:
Conditions in all cases: stereoisomer not certain
UniProt Q8VF52 = target: T1, UniProt Q8VF52
T1 sequence (whole entry): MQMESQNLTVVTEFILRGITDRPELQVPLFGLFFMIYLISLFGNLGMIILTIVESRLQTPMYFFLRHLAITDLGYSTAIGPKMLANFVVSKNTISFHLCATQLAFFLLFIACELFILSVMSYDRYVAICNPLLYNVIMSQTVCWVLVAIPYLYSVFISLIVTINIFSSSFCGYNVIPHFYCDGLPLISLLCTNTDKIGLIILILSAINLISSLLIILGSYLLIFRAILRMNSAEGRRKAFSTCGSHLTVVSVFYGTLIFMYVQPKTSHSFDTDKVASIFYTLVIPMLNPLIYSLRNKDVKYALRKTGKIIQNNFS
In short: (§1)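 Assay methods differ from source to source, frequently being transient luciferase assays in mammalian cell lines. For each receptor–molecule pair, the label responsive (active) applies when the original authors judged the measured signal statistically different from baseline, and non-responsive (inactive) applies otherwise.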

UniProt Q8VFM8 = target: T2, UniProt Q8VFM8
T2 sequence (whole entry): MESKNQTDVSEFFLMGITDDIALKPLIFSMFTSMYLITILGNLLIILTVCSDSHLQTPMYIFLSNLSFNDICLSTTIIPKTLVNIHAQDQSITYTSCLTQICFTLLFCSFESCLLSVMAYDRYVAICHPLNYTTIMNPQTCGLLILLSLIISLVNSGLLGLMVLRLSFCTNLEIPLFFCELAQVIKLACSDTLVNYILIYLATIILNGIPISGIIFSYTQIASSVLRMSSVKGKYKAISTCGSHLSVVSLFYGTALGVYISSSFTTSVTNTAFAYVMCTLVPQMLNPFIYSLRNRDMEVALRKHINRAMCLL
In short: as §1

UniProt Q8VFP5 = target: T3, UniProt Q8VFP5
T3 sequence (whole entry): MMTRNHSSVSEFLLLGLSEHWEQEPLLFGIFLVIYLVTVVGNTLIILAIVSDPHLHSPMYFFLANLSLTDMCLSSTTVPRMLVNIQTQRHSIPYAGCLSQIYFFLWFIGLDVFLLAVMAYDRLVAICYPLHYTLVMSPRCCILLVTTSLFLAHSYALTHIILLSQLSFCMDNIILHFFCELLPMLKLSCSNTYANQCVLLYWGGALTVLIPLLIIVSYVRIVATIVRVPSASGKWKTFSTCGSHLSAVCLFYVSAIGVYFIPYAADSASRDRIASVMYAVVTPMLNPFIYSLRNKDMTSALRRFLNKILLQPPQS
In short: as §1

UniProt Q8VG01 = target: T4, UniProt Q8VG01
T4 sequence (whole entry): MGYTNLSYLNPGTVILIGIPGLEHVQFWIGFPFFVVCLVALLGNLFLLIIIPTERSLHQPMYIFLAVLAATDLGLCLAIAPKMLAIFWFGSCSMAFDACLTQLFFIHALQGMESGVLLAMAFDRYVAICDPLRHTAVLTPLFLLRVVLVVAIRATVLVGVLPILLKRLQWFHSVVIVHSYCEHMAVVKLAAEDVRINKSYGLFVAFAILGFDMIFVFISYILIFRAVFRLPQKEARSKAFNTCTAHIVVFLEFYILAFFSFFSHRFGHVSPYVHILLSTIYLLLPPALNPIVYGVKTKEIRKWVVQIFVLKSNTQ
In short: as §1

UniProt Q8VG27 = target: T5, UniProt Q8VG27
T5 sequence (whole entry): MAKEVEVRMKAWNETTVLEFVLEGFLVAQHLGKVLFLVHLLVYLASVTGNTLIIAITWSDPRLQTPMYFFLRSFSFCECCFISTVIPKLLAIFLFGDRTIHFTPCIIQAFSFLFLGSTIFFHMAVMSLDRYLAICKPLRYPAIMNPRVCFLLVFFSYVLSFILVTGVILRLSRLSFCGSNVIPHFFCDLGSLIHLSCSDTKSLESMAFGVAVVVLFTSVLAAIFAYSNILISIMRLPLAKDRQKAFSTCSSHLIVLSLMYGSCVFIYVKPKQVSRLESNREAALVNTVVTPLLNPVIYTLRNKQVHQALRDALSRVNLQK
In short: as §1

UniProt Q8VG53 = target: T6, UniProt Q8VG53
T6 sequence (whole entry): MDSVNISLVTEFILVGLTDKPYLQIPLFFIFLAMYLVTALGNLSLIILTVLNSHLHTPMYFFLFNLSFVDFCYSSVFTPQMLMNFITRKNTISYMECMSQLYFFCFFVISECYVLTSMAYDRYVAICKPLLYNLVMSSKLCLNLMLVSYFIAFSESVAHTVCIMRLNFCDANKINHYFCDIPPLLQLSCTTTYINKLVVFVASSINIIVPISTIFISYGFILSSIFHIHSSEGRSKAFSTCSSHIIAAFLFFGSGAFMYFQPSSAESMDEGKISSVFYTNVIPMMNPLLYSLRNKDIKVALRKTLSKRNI
In short: as §1

UniProt Q8VG64 = target: T7, UniProt Q8VG64
T7 sequence (whole entry): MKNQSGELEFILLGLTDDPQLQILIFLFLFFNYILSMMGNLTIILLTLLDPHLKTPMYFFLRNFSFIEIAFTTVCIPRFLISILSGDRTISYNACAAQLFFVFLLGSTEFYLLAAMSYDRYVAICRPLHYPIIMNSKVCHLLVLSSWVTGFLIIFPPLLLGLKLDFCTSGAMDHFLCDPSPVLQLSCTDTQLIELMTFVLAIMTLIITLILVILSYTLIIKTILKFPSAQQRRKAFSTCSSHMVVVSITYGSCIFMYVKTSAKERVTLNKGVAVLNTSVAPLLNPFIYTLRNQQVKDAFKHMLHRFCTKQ
In short: as §1

UniProt Q8VGB9 = target: T8, UniProt Q8VGB9
T8 sequence (whole entry): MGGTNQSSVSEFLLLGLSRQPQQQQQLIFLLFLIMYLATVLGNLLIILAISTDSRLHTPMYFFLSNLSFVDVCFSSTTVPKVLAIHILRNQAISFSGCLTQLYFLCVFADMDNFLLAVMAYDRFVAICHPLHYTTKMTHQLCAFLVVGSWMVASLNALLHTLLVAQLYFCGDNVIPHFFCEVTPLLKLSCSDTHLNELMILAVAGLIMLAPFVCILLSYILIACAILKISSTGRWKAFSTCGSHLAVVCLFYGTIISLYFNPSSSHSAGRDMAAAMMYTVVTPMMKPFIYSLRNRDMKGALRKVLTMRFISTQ
In short: as §1

UniProt Q8VGC6 = target: T9, UniProt Q8VGC6
T9 sequence (whole entry): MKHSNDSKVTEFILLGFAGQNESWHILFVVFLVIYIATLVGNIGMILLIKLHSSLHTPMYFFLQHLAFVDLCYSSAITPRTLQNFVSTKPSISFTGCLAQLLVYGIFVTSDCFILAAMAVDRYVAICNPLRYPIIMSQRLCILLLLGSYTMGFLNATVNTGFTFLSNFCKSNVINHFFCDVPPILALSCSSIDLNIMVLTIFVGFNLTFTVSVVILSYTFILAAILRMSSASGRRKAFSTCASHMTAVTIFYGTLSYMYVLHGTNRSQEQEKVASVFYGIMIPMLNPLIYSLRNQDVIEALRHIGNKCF
In short: as §1

UniProt Q8VGJ3 = target: T10, UniProt Q8VGJ3
T10 sequence (whole entry): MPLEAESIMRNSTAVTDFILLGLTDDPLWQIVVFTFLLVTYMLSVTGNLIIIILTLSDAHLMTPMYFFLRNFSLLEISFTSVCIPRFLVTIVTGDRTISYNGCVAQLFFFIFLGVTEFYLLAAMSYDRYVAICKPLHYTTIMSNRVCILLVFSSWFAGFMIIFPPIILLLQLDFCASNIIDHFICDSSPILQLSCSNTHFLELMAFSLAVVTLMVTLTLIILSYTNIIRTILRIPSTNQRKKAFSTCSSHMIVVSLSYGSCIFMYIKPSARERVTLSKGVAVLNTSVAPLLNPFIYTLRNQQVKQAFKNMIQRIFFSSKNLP
In short: as §1

Row | SMILES | odorant receptor agonist call (UniProt Q8VF52) | odorant receptor agonist call (UniProt Q8VFM8) | odorant receptor agonist call (UniProt Q8VFP5) | odorant receptor agonist call (UniProt Q8VG01) | odorant receptor agonist call (UniProt Q8VG27) | odorant receptor agonist call (UniProt Q8VG53) | odorant receptor agonist call (UniProt Q8VG64) | odorant receptor agonist call (UniProt Q8VGB9) | odorant receptor agonist call (UniProt Q8VGC6) | odorant receptor agonist call (UniProt Q8VGJ3)
1 | OCc1ccc2c(c1)OCO2 | inactive | inactive | inactive | inactive | inactive | inactive | inactive | inactive | inactive | inactive
2 | O=Cc1ccccc1 | inactive | inactive | inactive | inactive | inactive | inactive | inactive | inactive | inactive | active
